Reference: ChEMBL document CHEMBL1165950, “Design and synthesis of new potent anticancer pyrazoles with high FLT3 kinase inhibitory selectivity” (Bioorg Med Chem, 2010)

Tests used:
Assay type in all cases: functional
HT-29 = experiment: Cytotoxicity against human HT-29 cells assessed as cell growth at 10 uM; details: read-out: Activity
Outline: (§1)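 Single-dose NCI-60 screen at 10 µM. Cells were grown in RPMI 1640 with 5% FBS and 2 mM L-glutamine, then treated for 48 h at 37 °C. Protein was measured by SRB staining with absorbance at 515 nm. Percentage growth was recorded, and inhibition percentage was calculated as 100 minus growth percentage.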

BT-549 = experiment: Cytotoxicity against human BT549 cells assessed as cell growth at 100 nM after 48 hrs by sulforhodamine B assay; details: BT-549, 48 h, read-out: Activity
Outline: (§2)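 NCI-60 five-dose screen. Cells were grown in RPMI 1640 with 5% FBS and 2 mM L-glutamine, plated at 5000–40,000 cells/well and preincubated for 24 h. Time-zero plates were TCA-fixed. DMSO-solubilized drug was added at five concentrations (10-fold or ½-log serial dilutions) for 48 h at 37 °C, 5% CO2. Cells were TCA-fixed, stained with 0.4% SRB and read at 515 nm. Percent growth used time-zero, control and test absorbances.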

NCI-H23 [1] = experiment: Cytotoxicity against human NCI-H23 cells assessed as cell growth at 100 nM after 48 hrs by sulforhodamine B assay; details: NCI-H23, 48 h, read-out: Activity
MDA-MB-231 = experiment: Cytotoxicity against human MDA-MB-231 cells assessed as cell growth at 10 uM after 48 hrs by sulforhodamine B assay; details: MDA-MB-231, 48 h, read-out: Activity
HOP-62 = experiment: Cytotoxicity against human HOP62 cells assessed as cell growth at 100 nM after 48 hrs by sulforhodamine B assay; details: HOP-62, 48 h, read-out: Activity
NCI-H23 [2] = experiment: Cytotoxicity against human NCI-H23 cells assessed as cell growth at 10 uM after 48 hrs by sulforhodamine B assay; details: NCI-H23, 48 h, read-out: Activity
TK-10 = experiment: Cytotoxicity against human TK10 cells assessed as cell growth at 10 uM; details: read-out: Activity
Outline: (§3)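 NCI-60 screen: cells grown in RPMI 1640 with 5% FBS and 2 mM L-glutamine, plated at 5000–40,000 cells/well according to doubling time, and preincubated 24 h at 37 °C, 5% CO2. The single 10 µM dose (DMSO stock) was added, then incubated 48 h. Cells were TCA-fixed and stained with 0.4% SRB, read at 515 nm, and growth % calculated against time-zero and control plates.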

SK-MEL-2 [3] = experiment: Growth inhibition of human SK-MEL-2 cells after 48 hrs by sulforhodamine B assay; details: SK-MEL-2, 48 h; for CC50: read-out: LC50 (the source's name)
Outline: (§4)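 NCI 60-cell screen, five-dose mode. Cells grown in RPMI 1640 with 5% FBS and 2 mM L-glutamine and plated at 5000-40,000 cells/well according to doubling time. After 24 h preincubation, a Tz plate was TCA-fixed. Five concentrations (10-fold or 1/2 log dilutions) were applied for 48 h at 37 °C. SRB staining read at 515 nm. IC50 taken from [(Ti-Tz)/(C-Tz)]×100 = 50.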

HOP-92 = experiment: Growth inhibition of human HOP92 cells after 48 hrs by sulforhodamine B assay; details: HOP-92, 48 h; for CC50: read-out: LC50 (the source's name); outline: as §4
SNB-75 [4] = experiment: Cytotoxicity against human SNB75 cells assessed as cell growth at 0.01 uM after 48 hrs by sulforhodamine B assay; details: SNB-75, 48 h, read-out: Activity
U-251 [5] = experiment: Cytotoxicity against human U251 cells assessed as cell growth at 0.001 uM after 48 hrs by sulforhodamine B assay; details: U-251, 48 h, read-out: Activity
SF-539 = experiment: Cytotoxicity against human SF539 cells assessed as cell growth at 1 uM after 48 hrs by sulforhodamine B assay; details: SF-539, 48 h, read-out: Activity
OVCAR-8 = experiment: Cytotoxicity against human OVCAR8 cells assessed as cell growth at 100 nM after 48 hrs by sulforhodamine B assay; details: OVCAR-8, 48 h, read-out: Activity
MOLT-4 [6] = experiment: Growth inhibition of human MOLT4 cells after 48 hrs by sulforhodamine B assay; details: MOLT-4, 48 h; outline: as §4
SN12C = experiment: Cytotoxicity against human SN12C cells assessed as cell growth at 1 uM after 48 hrs by sulforhodamine B assay; details: read-out: Activity
CCRF-CEM [7] = experiment: Cytotoxicity against human CCRF-CEM cells assessed as cell growth at 100 nM after 48 hrs by sulforhodamine B assay; details: read-out: Activity; outline: as §2
SK-MEL-2 [8] = experiment: Cytotoxicity against human SK-MEL-2 cells assessed as cell growth at 10 uM after 48 hrs by sulforhodamine B assay; details: SK-MEL-2, 48 h, read-out: Activity
CCRF-CEM [9] = experiment: Growth inhibition of human CCRF-CEM cells after 48 hrs by sulforhodamine B assay
Outline: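 NCI five-dose SRB assay in RPMI 1640 with 5% FBS and 2 mM L-glutamine. Cells were preincubated 24 h, then exposed 48 h at 37 °C to five concentrations (10-fold or half-log serial dilutions from DMSO stocks). TCA fixation, SRB staining, and absorbance at 515 nm followed. IC50 was taken where [(Ti−Tz)/(C−Tz)]×100 = 50, with Tz as time-zero cell density.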

U-251 [10] = experiment: Cytotoxicity against human U251 cells assessed as cell growth at 10 uM after 48 hrs by sulforhodamine B assay; details: U-251, 48 h, read-out: Activity
MOLT-4 [11] = experiment: Cytotoxicity against human MOLT4 cells assessed as cell growth at 10 uM; details: read-out: Activity; outline: as §3
MOLT-4 [12] = experiment: Cytotoxicity against human MOLT4 cells assessed as cell growth at 10 uM after 48 hrs by sulforhodamine B assay; details: MOLT-4, 48 h, read-out: Activity
UO-31 = experiment: Growth inhibition of human UO31 cells after 48 hrs by sulforhodamine B assay; details: UO-31, 48 h; for CC50: read-out: LC50 (the source's name); outline: as §4
SNB-75 [13] = experiment: Growth inhibition of human SNB75 cells after 48 hrs by sulforhodamine B assay; details: SNB-75, 48 h; for CC50: read-out: LC50 (the source's name); outline: as §4
ACHN = experiment: Cytotoxicity against human ACHN cells assessed as cell growth at 10 uM; details: read-out: Activity; outline: as §1
OVCAR-5 = experiment: Growth inhibition of human OVCAR5 cells after 48 hrs by sulforhodamine B assay; details: OVCAR-5, 48 h; for CC50: read-out: LC50 (the source's name); outline: as §4
HCT-15 = experiment: Cytotoxicity against human HCT15 cells assessed as cell growth at 0.01 uM after 48 hrs by sulforhodamine B assay; details: HCT-15, 48 h, read-out: Activity
NCI-H460 = experiment: Cytotoxicity against human NCI-H460 cells assessed as cell growth at 0.001 uM after 48 hrs by sulforhodamine B assay; details: NCI-H460, 48 h, read-out: Activity
SK-MEL-5 = experiment: Cytotoxicity against human SK-MEL-5 cells assessed as cell growth at 0.01 uM after 48 hrs by sulforhodamine B assay; details: SK-MEL-5, 48 h, read-out: Activity

## COc1cc(C)cc(-c2c(-c3ccnc(-c4ccc(C(C)=O)cc4)c3)cnn2CC#N)c1
HT-29
  growth at 10 µM: 15.2%
BT-549
  growth at 0.1 µM: 82%
NCI-H23 [1]
  growth at 0.1 µM: 95%
MDA-MB-231
  growth at 10 µM: 26%
HOP-62
  growth at 0.1 µM: 84%
NCI-H23 [2]
  growth at 10 µM: 18%
TK-10
  growth at 10 µM: 72.6%
SK-MEL-2 [3]
  GI50: 5.88 µM
  TGI: > 100 µM
  CC50: > 100 µM
HOP-92
  GI50: 1.46 µM
  TGI: 7.56 µM
  CC50: > 100 µM
SNB-75 [4]
  growth at 0.01 µM: 78%
U-251 [5]
  growth at 0.001 µM: 104%
SF-539
  growth at 1 µM: -45%
OVCAR-8
  growth at 0.1 µM: 85%
MOLT-4 [6]
  GI50: 2.63 µM
  LC50: > 100 µM
  TGI: > 100 µM
SN12C
  growth at 1 µM: 28%
CCRF-CEM [7]
  growth at 0.1 µM: 84%
SK-MEL-2 [8]
  growth at 10 µM: 20%
CCRF-CEM [9]
  GI50: 2.97 µM
  LC50: > 100 µM
  TGI: > 100 µM
U-251 [10]
  growth at 10 µM: 13%
MOLT-4 [11]
  growth at 10 µM: 58%
MOLT-4 [12]
  growth at 10 µM: 14%
UO-31
  GI50: 2.61 µM
  TGI: > 100 µM
  CC50: > 100 µM
SNB-75 [13]
  GI50: 2.08 µM
  CC50: > 100 µM
ACHN
  growth at 10 µM: 70%
OVCAR-5
  GI50: > 100 µM
  TGI: > 100 µM
  CC50: > 100 µM
HCT-15
  growth at 0.01 µM: 95%
NCI-H460
  growth at 0.001 µM: 104%
SK-MEL-5
  growth at 0.01 µM: 94%

## Cc1cc(O)cc(-c2nn(CC#N)cc2-c2ccnc(-c3ccc(Oc4ccccc4)cc3)c2)c1
HT-29
  growth at 10 µM: 0.27%
BT-549
  growth at 0.1 µM: 84%
NCI-H23 [1]
  growth at 0.1 µM: 96%
MDA-MB-231
  growth at 10 µM: -62%
HOP-62
  growth at 0.1 µM: 101%
NCI-H23 [2]
  growth at 10 µM: -75%
TK-10
  growth at 10 µM: 47.2%
SK-MEL-2 [3]
  GI50: 3.44 µM
  TGI: 11.7 µM
  CC50: 44.2 µM
HOP-92
  GI50: 1.59 µM
  TGI: 5.24 µM
  CC50: 39.5 µM
SNB-75 [4]
  growth at 0.01 µM: 79%
U-251 [5]
  growth at 0.001 µM: 97%
SF-539
  growth at 1 µM: 13%
OVCAR-8
  growth at 0.1 µM: 87%
MOLT-4 [6]
  GI50: 2.03 µM
  LC50: > 100 µM
  TGI: 6.82 µM
SN12C
  growth at 1 µM: -57%
CCRF-CEM [7]
  growth at 0.1 µM: 86%
SK-MEL-2 [8]
  growth at 10 µM: -81%
CCRF-CEM [9]
  GI50: 2.85 µM
  LC50: > 100 µM
  TGI: > 100 µM
U-251 [10]
  growth at 10 µM: -98%
MOLT-4 [11]
  growth at 10 µM: 30%
MOLT-4 [12]
  growth at 10 µM: -21%
UO-31
  GI50: 2.18 µM
  TGI: 6.54 µM
  CC50: 31.7 µM
SNB-75 [13]
  GI50: 3.82 µM
  TGI: 17.1 µM
  CC50: 42 µM
ACHN
  growth at 10 µM: 37.6%
OVCAR-5
  GI50: 4.84 µM
  TGI: 19.2 µM
  CC50: 48.3 µM
HCT-15
  growth at 0.01 µM: 96%
NCI-H460
  growth at 0.001 µM: 100%
SK-MEL-5
  growth at 0.01 µM: 93%

## COc1cc(C)cc(-c2nn(CC#N)cc2-c2ccnc(-c3ccc(N(C)C)cc3)c2)c1
HT-29
  growth at 10 µM: -7.04%
BT-549
  growth at 0.1 µM: 66%
NCI-H23 [1]
  growth at 0.1 µM: 31%
MDA-MB-231
  growth at 10 µM: 4%
HOP-62
  growth at 0.1 µM: 16%
NCI-H23 [2]
  growth at 10 µM: 5%
TK-10
  growth at 10 µM: 34.7%
SK-MEL-2 [3]
  GI50: 1.01 µM
  TGI: 45.5 µM
  CC50: > 100 µM
HOP-92
  GI50: 0.557 µM
  TGI: 26.6 µM
  CC50: > 100 µM
SNB-75 [4]
  growth at 0.01 µM: 98%
U-251 [5]
  growth at 0.001 µM: 94%
SF-539
  growth at 1 µM: -35%
OVCAR-8
  growth at 0.1 µM: 32%
MOLT-4 [6]
  GI50: 0.626 µM
  LC50: > 100 µM
  TGI: > 100 µM
SN12C
  growth at 1 µM: 8%
CCRF-CEM [7]
  growth at 0.1 µM: 24%
SK-MEL-2 [8]
  growth at 10 µM: -12%
CCRF-CEM [9]
  GI50: 0.454 µM
  LC50: > 100 µM
  TGI: > 100 µM
U-251 [10]
  growth at 10 µM: -32%
MOLT-4 [11]
  growth at 10 µM: 16%
MOLT-4 [12]
  growth at 10 µM: 1%
UO-31
  GI50: 0.619 µM
  TGI: 98.7 µM
  CC50: > 100 µM
SNB-75 [13]
  GI50: 0.286 µM
  TGI: 0.848 µM
  CC50: > 100 µM
ACHN
  growth at 10 µM: 16%
OVCAR-5
  GI50: 3.98 µM
  TGI: > 100 µM
  CC50: > 100 µM
HCT-15
  growth at 0.01 µM: 92%
NCI-H460
  growth at 0.001 µM: 103%
SK-MEL-5
  growth at 0.01 µM: 104%
